Source: ChEMBL document CHEMBL1149086, “Antimalarial and antitumor evaluation of novel C-10 non-acetal dimers of 10beta-(2-hydroxyethyl)deoxoartemisinin” (J Med Chem, 2004)

What was measured:
HCC 2998 [1] = test: Concentration of the drug required to achieve 50% cytotoxicity against colon HCC2998 cancer cell line; type: functional; details: Homo sapiens, read-out: LC50 (the source's name)
PC-3 [2] = test: inhibition against prostate PC-3 cell line; type: functional; details: Homo sapiens
MCF7 = test: inhibition against breast MCF-7 cancer cell line; type: functional; details: Homo sapiens
Jurkat [3] = test: Tested for apoptosis in jurkat cells at a concentration of 0 uM of the compound; type: functional, Homo sapiens
Procedure, shortened: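 Jurkat cells (1 × 10⁶ cells mL⁻¹; >98% viable, <2% background apoptosis) incubated 24 h at 37 °C with compound (0–100 μM range, in DMSO). Nuclei stained with propidium iodide (50 μM) in HBSS with 0.1% Triton-X for 10 min at 37 °C. Apoptotic nuclei measured by flow cytometry. Mean ± SD of triplicate incubations in one experiment; Kruskal–Wallis test against DMSO control.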

MOLT-4 [4] = test: Concentration required to achieve total growth inhibition against leukemia MOLT-4 cell line; type: functional; details: Homo sapiens
LOX IMVI [5] = test: Concentration required to achieve total growth inhibition against melanoma LOX IMVI cell line; type: functional; details: Homo sapiens
Malme-3M [6] = test: Concentration of the drug required to achieve 50% cytotoxicity against melanoma MALME-3M cell line; type: cell-based; details: human
HCT-116 [7] = test: Concentration required to achieve total growth inhibition against colon HCT116 cancer cell line; type: functional; details: Homo sapiens
HCT-116 [8] = test: Concentration of the drug required to achieve 50% cytotoxicity against colon HCT116 cancer cell line; type: functional; details: Homo sapiens, read-out: LC50 (the source's name)
SR [9] = test: inhibition against leukemia SR cell line; type: functional; details: Homo sapiens
NCI/ADR-RES = test: inhibition against breast NCI/ ADR-RES cancer cell line; type: functional; details: Homo sapiens
SK-MEL-5 = test: Concentration of the drug required to achieve 50% cytotoxicity against melanoma SK-MEL-5 cell line; type: cell-based; details: human
HL-60 [10] = test: Inhibitory concentration against HL60 cells; type: functional, cell-based; details: Homo sapiens
Procedure, shortened: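 HL60 (2.5 × 10⁴/well) or Jurkat (1 × 10⁵/well) in RPMI-1640 with 10% FBS and 1% L-glutamine, 5% CO2, 37 °C. Exposed to 10⁻¹⁰–10⁻⁴ M for 72 h, final DMSO below 0.5% v/v. [3H]-thymidine (0.5 μCi) added for the final 24 h. Incorporation counted by β-scintillation.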

SW-620 = test: inhibition against colon SW-620 cancer cell line; type: functional; details: Homo sapiens
HCT-15 [11] = test: Concentration of the drug required to achieve 50% cytotoxicity against colon HCT-15 cancer cell line; type: functional; details: Homo sapiens, read-out: LC50 (the source's name)
K562 [12] = test: Concentration required to achieve total growth inhibition against leukemia K-562 cell line; type: functional; details: Homo sapiens
SR [13] = test: Concentration required to achieve total growth inhibition against leukemia SR cell line; type: functional; details: Homo sapiens
[14] = Concentration of the drug required to achieve 50% cytotoxicity against leukemia CCRF-CEM cell line; type: functional; details: Homo sapiens, read-out: LC50 (the source's name)
HT-29 = test: inhibition against colon HT-29 cancer cell line; type: functional; details: Homo sapiens
LOX IMVI [15] = test: Concentration of the drug required to achieve 50% cytotoxicity against melanoma LOX IMVI cell line; type: cell-based; details: human
RPMI-8226 = test: Concentration of the drug required to achieve 50% cytotoxicity against leukemia RPMI-8226 cell line; type: functional; details: Homo sapiens, read-out: LC50 (the source's name)
PC-3 [16] = test: Concentration of the drug required to achieve 50% cytotoxicity against prostate PC-3 cell line; type: cell-based; details: human
UACC-62 = test: inhibition against melanoma UACC-62 cell line; type: functional; details: Homo sapiens
HCC 2998 [17] = test: Concentration required to achieve total growth inhibition against colon HCC2998 cancer cell line; type: functional; details: Homo sapiens
K562 [18] = test: Concentration of the drug required to achieve 50% cytotoxicity against leukemia K-562 cell line; type: functional; details: Homo sapiens, read-out: LC50 (the source's name)
KM12 = test: inhibition against colon KM12 cancer cell line; type: functional; details: Homo sapiens
T47D [19] = test: inhibition against breast T-47D cancer cell line; type: functional; details: Homo sapiens
SR [20] = test: Concentration of the drug required to achieve 50% cytotoxicity against leukemia SR cell line; type: functional; details: Homo sapiens, read-out: LC50 (the source's name)
Malme-3M [21] = test: inhibition against melanoma MALME-3M cell line; type: functional; details: Homo sapiens
HCT-15 [22] = test: inhibition against colon HCT-15 cancer cell line; type: functional; details: Homo sapiens
MOLT-4 [23] = test: inhibition against leukemia MOLT-4 cell line; type: functional; details: Homo sapiens
Jurkat [24] = test: Tested for apoptosis in jurkat cells at a concentration of 0.3 uM of the compound; type: functional, Homo sapiens
Procedure, shortened: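 Jurkat cells (>98% viable, <2% background apoptosis) at 1 × 10⁶ cells/mL were exposed to 0–100 μM drug (DMSO) for 24 h at 37 °C in 5% CO₂. Nuclei were stained with 50 μM propidium iodide and 0.1% Triton-X in HBSS for 10 min at 37 °C, then scored as apoptotic by flow cytometry. Triplicate incubations in one experiment, mean ± SD; Kruskal–Wallis test versus DMSO control.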

HL-60 [25] = test: inhibition against leukemia HL-60(TB) cell line; type: functional; details: Homo sapiens
T47D [26] = test: Concentration of the drug required to achieve 50% cytotoxicity against breast T-47D cancer cell line; type: cell-based; details: human
CCRF-CEM = test: Concentration required to achieve total growth inhibition against leukemia CCRF-CEM cell line; type: functional; details: Homo sapiens
HCC 2998 [27] = test: inhibition against colon HCC2998 cancer cell line; type: functional; details: Homo sapiens
HCT-15 [28] = test: Concentration required to achieve total growth inhibition against colon HCT-15 cancer cell line; type: functional; details: Homo sapiens

**Q.** What does the source list for `C[C@H]1[C@@H](CCOP(=O)(OCC[C@H]2O[C@@H]3OC4(C)CC[C@H]5[C@H](C)CC[C@@H]([C@H]2C)[C@@]35OO4)Oc2ccccc2)O[C@@H]2OC3(C)CC[C@H]4[C@H](C)CC[C@@H]1[C@@]24OO3` (single isomer, unassigned)?
**A.** CC50 (HCC 2998 [1]): > 100000 nM; GI50 (PC-3 [2]): < 10 nM; GI50 (MCF7): 106 nM; Activity (Jurkat [3]): 7.5%; TGI (MOLT-4 [4]): 11900 nM; TGI (LOX IMVI [5]): 15600 nM; LC50 (Malme-3M [6]): > 100000 nM; TGI (HCT-116 [7]): > 100000 nM; CC50 (HCT-116 [8]): > 100000 nM; GI50 (SR [9]): < 10 nM; GI50 (NCI/ADR-RES): 500 nM; LC50 (SK-MEL-5): > 100000 nM; IC50 (HL-60 [10]): 241 nM; GI50 (SW-620): < 10 nM; CC50 (HCT-15 [11]): > 100000 nM; TGI (K562 [12]): 100000 nM; TGI (SR [13]): 263 nM; CC50 [14]: > 100000 nM; GI50 (HT-29): < 10 nM; LC50 (LOX IMVI [15]): > 100000 nM; CC50 (RPMI-8226): > 100000 nM; LC50 (PC-3 [16]): > 100000 nM; GI50 (UACC-62): 75.3 nM; TGI (HCC 2998 [17]): 2850 nM; CC50 (K562 [18]): > 100000 nM; GI50 (KM12): < 10 nM; GI50 (T47D [19]): 25.6 nM; CC50 (SR [20]): > 100000 nM; GI50 (Malme-3M [21]): 194 nM; GI50 (HCT-15 [22]): < 10 nM; GI50 (MOLT-4 [23]): < 10 nM; Activity (Jurkat [24]): 7.3%; GI50 (HL-60 [25]): 11.5 nM; LC50 (T47D [26]): > 100000 nM; TGI (CCRF-CEM): 56000 nM; GI50 (HCC 2998 [27]): 64.8 nM; TGI (HCT-15 [28]): > 100000 nM
